This is an account of results in ChEMBL document CHEMBL1125486, “Inhibitors of blood platelet cAMP phosphodiesterase. 3. 1,3-Dihydro-2H-imidazo[4,5-b]quinolin-2-one derivatives with enhanced aqueous solubility” (J Med Chem, 1992).

Series [1] is described as follows: Aqueous solubility. It counts as physicochemical. To be noted: water; read-out: S. The method, boiled down:
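Water (0.5 mL) added to 10 mg compound at room temperature, diluted up to […] unless dissolution occurred.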

For series [2], the species on record is Homo sapiens. As to the kind of experiment: Inhibition of ADP-induced aggregation of human platelets. It counts as functional.
Series [3] addresses T1, Phosphodiesterase 3 (Homo sapiens, UniProt Q14432+Q13370). As to the kind of experiment: Inhibition of human platelet cAMP Phosphodiesterase PDE 3. The method, boiled down:
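Human platelet cAMP PDE enzyme preparation; IC50 read from plots of cAMP hydrolysis against compound concentration; mean of duplicate determinations; BMY 20844 positive control.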

The species named for series [4] is Oryctolagus cuniculus. As to the kind of experiment: Inhibition of laser induced thrombus formation in microvasculature of rabbit ear chamber. It counts as functional, organism-based. A digest of the protocol: (§1)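 Conscious rabbits, laser-induced microvessel thrombosis, oral dosing; 10 trials 2 h post-dose compared with 10 predose trials in same rabbit; mean thrombus area, % inhibition; at least three rabbits per compound.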

Series [5] relates to Oryctolagus cuniculus. Description: Inhibition of laser induced thrombus formation in microvasculature of rabbit ear chamber at a peroral dose of 0.1 mg/kg. To be noted: route oral. It counts as functional. The method, boiled down: as §1
The target of series [6] is T1, Phosphodiesterase 3. As to the kind of experiment: Inhibition of human platelet c-AMP phosphodiesterase PDE 3.
Series [7] is described as follows: Solubility in 0.25 N HCl solution. It counts as physicochemical. To be noted: read-out: S. A digest of the protocol:
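Solubility tested as for water, 0.5 mL solvent on 10 mg solid at room temperature with up to […] dilution, but in 0.25 N HCl solution.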

The species entered for series [8] is Homo sapiens. As to the kind of experiment: Inhibition of ADP induced aggregation of human platelets after 15 min of incubation of the drug with PRP prior to the addition of ADP. In kind it is functional. The conditions noted are these: 0.25 h.
Series [9] has as its system Oryctolagus cuniculus. Description: Inhibition of laser induced thrombus formation in microvasculature of rabbit ear chamber at a dose of 0.3 mg/kg. It counts as functional. A digest of the protocol: as §1
Series [10] concerns Oryctolagus cuniculus. As to the kind of experiment: Inhibition of laser induced thrombus formation in microvasculature of rabbit ear chamber at dose of 0.03 mg/kg. It counts as functional. The method, boiled down: as §1
Series [11] has as its system Oryctolagus cuniculus. As to the kind of experiment: Inhibition of laser induced thrombus formation in microvasculature of rabbit ear chamber at a peroral dose of 3 mg/kg. It counts as functional. To be noted: route oral. The method, boiled down:
as §1

Series [12] deals with Oryctolagus cuniculus. Description: Inhibition of laser induced thrombus formation in microvasculature of rabbit ear chamber at a peroral dose of 1 mg/kg. To be noted: route oral. It counts as functional. A digest of the protocol: as §1

The structures appear in SMILES notation. Some results are limits rather than exact numbers.

By EC50 is commonly meant the midpoint of the concentration-response curve. The low end stands for an effect from little substance, the high end for a need for much substance. `O=C(CCCOc1ccc2[nH]c3nc(O)nc-3cc2c1)N1CCN(CC(=O)N2CCCC2)CC1`: in series [1], the solubility was above 10000 µg/mL. The compound further showed an EC50 in the series listed under Homo sapiens [2] above 56500 nM. The compound also displayed an IC50 at Phosphodiesterase 3 [3] of 6 nM.

What is called inhibition in vivo is the change of the read-out against control, counted positive when it falls. Read a high inhibition in vivo as a response far below the control. Turning to `O=C(CCCCOc1ccc2[nH]c3nc(O)nc-3cc2c1)N1CCN(CC2CCCCC2)CC1`, in series [1], the solubility was above 10000 µg/mL. In addition, in the series filed under Homo sapiens [2], the EC50 is 51 nM. Besides, the IC50 in the series listed under Oryctolagus cuniculus [4] came out at 0.03 mg/kg; at Phosphodiesterase 3 [6], 0.03 nM. The compound also had an inhibition in vivo at 0.1 mg/kg with Oryctolagus cuniculus [5] above 50%.

For the compound `CN1CCCC1CCNC(=O)CCCOc1ccc2[nH]c3nc(O)nc-3cc2c1` (centres undefined), in series [7], the solubility is above 10000 µg/mL. The 50% effective concentration (EC50) in the series listed under Homo sapiens [2] was 79800 nM. In addition, the IC50 on Phosphodiesterase 3 [6] came to 20 nM.

As for `O=C(CCCOc1ccc2[nH]c3nc(O)nc-3cc2c1)N1CCN(CC2CCCCC2)CC1`, the solubility in series [1] is above 10000 µg/mL. Also, the IC50 worked out at 100 nM in the series listed under Homo sapiens [8] and 0.4 nM on Phosphodiesterase 3 [6]. Further, it took 510 nM to reach a half-maximal effect in the series filed under Homo sapiens [2] (EC50).

In the case of `O=C(CCCOc1ccc2[nH]c3nc(O)nc-3cc2c1)N1CCN(Cc2ccccc2)CC1`, the solubility in series [1] was above 10000 µg/mL. In the series on Oryctolagus cuniculus [9], this compound registered an inhibition in vivo at 0.3 mg/kg of 64%. Besides, in the series on Oryctolagus cuniculus [5], at 0.1 mg/kg the inhibition in vivo was 50%. The compound further came in with an inhibition in vivo at 0.03 mg/kg in the series on Oryctolagus cuniculus [10] of 41%. The compound also displayed an IC50 at Phosphodiesterase 3 [6] of 0.7 nM.

As for `Oc1nc2cc3cc(N4CCCCC4)ccc3[nH]c-2n1`, in series [1], the solubility was above 10000 µg/mL. In the series filed under Homo sapiens [2], this compound gave an EC50 of 900 nM. The inhibition in vivo at 3 mg/kg in the series with Oryctolagus cuniculus [11] turned out to be 59%. In addition, the inhibition in vivo at 1 mg/kg in the series on Oryctolagus cuniculus [12] is 32%.
